Measured values as given in paper PMC7397737 (Chemical research in toxicology, 2019).
Several values for one entry are separate records, joined by “and”; a condition that tells them apart may be missing. Equal entries are not always repeated.

Assays:
[1] = test system: stearoyl-CoA desaturase 1 (SCD1); test: Hepatic Scd1 mRNA; assay type: in vivo, mouse; settings: for mRNA levels of Scd1 in liver: qPCR, vs control mice
Method in brief: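 C57BL/6J mice (n = 6; n = 4 in SCD1-inhibitor study) gavaged with test compound 100 mg/kg every 24 h ×3, vehicle 0.5% CMC-Na. Where used, SCD1 inhibitor (DMSO/Tween 80/saline 1:2:97) was given i.p. twice daily, 10 mg/kg/day, starting before first dose. Liver flash-frozen. Western: RIPA/PMSF lysate, 10 μg protein, 10% SDS-PAGE, PVDF, ECL detection. mRNA by qRT-PCR.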

C57BL/6J mice [2] = test: Experiment 4: SCD1 suppression by A939572 with 1′-hydroxyelemicin in mice; assay type: in vivo, mouse; settings: A939572 10 mg/kg/day i.p. + 100 mg/kg 1′-hydroxyelemicin
C57BL/6J mice [3] = test: Experiment 6: elemicin versus 1′-hydroxyelemicin toxicity at the same dose; assay type: in vivo, mouse
[4] = mouse, in vivo, 100 mg/kg
C57BL/6J mice [5] = test: Experiment 5: alpha-naphthoflavone with elemicin in mice; assay type: in vivo, mouse; settings: alpha-naphthoflavone 80 mg/kg/day i.p. + elemicin 500 mg/kg oral for 7 days
[6] = test system: CYPs in pooled mouse liver microsomes (MLMs); test: Chemical inhibition of 1′-hydroxyelemicin formation in liver microsomes; assay type: in vitro ADME; settings: 50 μM elemicin, MLMs 0.5 mg/mL, 40 min
C57BL/6J mice [7] = test: Experiment 3: high-oleic acid diet with 1′-hydroxyelemicin in mice; assay type: in vivo, mouse; settings: high-oleic acid diet + 100 mg/kg 1′-hydroxyelemicin 3 days
human recombinant CYP2A6 = biological target: T1, human recombinant CYP2A6 (Homo sapiens, UniProt P11509); test: Kinetics of elemicin 1′-hydroxylation by recombinant CYP2A6; assay type: in vitro ADME
T1 sequence (P11509 1-494): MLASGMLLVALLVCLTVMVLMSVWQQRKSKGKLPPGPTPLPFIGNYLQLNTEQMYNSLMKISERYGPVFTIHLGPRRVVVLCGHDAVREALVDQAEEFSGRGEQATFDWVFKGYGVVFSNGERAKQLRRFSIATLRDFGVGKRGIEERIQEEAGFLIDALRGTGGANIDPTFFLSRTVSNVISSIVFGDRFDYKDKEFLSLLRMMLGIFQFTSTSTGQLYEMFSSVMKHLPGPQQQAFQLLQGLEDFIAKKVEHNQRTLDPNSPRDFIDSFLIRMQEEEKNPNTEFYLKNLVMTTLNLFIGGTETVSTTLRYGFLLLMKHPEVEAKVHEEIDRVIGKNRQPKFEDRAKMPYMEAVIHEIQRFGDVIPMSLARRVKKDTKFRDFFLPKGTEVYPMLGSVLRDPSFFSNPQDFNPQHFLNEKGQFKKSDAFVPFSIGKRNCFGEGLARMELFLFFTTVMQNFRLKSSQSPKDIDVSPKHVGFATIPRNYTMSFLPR

human recombinant CYP1A1 = biological target: T2, human recombinant CYP1A1 (Homo sapiens, UniProt P04798); test: Kinetics of elemicin 1′-hydroxylation by recombinant CYP1A1; assay type: in vitro ADME
T2 sequence (P04798 1-512): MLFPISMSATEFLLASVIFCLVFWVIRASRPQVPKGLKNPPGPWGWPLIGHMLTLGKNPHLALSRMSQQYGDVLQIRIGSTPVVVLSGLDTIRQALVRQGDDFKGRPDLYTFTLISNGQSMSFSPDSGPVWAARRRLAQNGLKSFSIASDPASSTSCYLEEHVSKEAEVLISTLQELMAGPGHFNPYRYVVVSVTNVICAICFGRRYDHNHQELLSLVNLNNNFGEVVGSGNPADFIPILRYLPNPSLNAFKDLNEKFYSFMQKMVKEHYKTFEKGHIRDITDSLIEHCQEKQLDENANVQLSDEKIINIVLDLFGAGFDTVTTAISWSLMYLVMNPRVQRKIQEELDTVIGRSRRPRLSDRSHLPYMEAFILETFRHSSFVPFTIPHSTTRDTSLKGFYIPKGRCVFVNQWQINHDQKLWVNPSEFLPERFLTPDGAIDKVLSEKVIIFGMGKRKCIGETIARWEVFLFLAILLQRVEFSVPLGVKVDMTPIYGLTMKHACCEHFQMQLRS

C57BL/6J mice [8] = test: Experiment 1: toxicity of elemicin in mice, 3 weeks; assay type: in vivo, mouse
[9] = substrate: C=CCc1cc(OC)c(OC)c(OC)c1; test: Kinetics of elemicin 1′-hydroxylation by recombinant CYP1A1; assay type: in vitro ADME, human; settings: other: 1′-hydroxyelemicin formation from elemicin, mean ± SD
[10] = substrate: C=CCc1cc(OC)c(OC)c(OC)c1; test: Kinetics of elemicin 1′-hydroxylation by recombinant CYP1A2; assay type: in vitro ADME, human; settings: other: 1′-hydroxyelemicin formation from elemicin, mean ± SD
[11] = substrate: C=CCc1cc(OC)c(OC)c(OC)c1; test: Kinetics of elemicin 1′-hydroxylation by recombinant CYP2A6; assay type: in vitro ADME, human; settings: other: 1′-hydroxyelemicin formation from elemicin, mean ± SD
[12] = substrate: C=CCc1cc(OC)c(OC)c(OC)c1; test: Kinetics of elemicin 1′-hydroxylation by recombinant CYP2C19; assay type: in vitro ADME, human; settings: other: 1′-hydroxyelemicin formation from elemicin, mean ± SD
[13] = 1′-hydroxyelemicin 100 mg/kg oral, 3 days
[14] = elemicin 500 mg/kg oral, 3 weeks
[15] = 500 mg/kg oral every 24 h for 3 weeks, vs control group
[16] = 500 mg/kg oral, 3 weeks, vs control group

## CNC(=O)c1cccc(NC(=O)N2CCC(Oc3ccccc3Cl)CC2)c1 [A939572]
[1]; A939572 10 mg/kg/day i.p. + 100 mg/kg 1′-hydroxyelemicin, A + E′ group
  SCD1 expression in liver (Western blot): significantly decreased
C57BL/6J mice [2]; A + E′ group
  levels of monounsaturated-LPCs in plasma: further decreased
C57BL/6J mice [2]; A + E′ vs E′ group
  TG levels in plasma: markedly elevated
  ratio of unsaturated-LPCs to saturated-LPCs: significantly reduced

## C=CC(O)c1cc(OC)c(OC)c(OC)c1 (stereo not shown) [1′-hydroxyelemicin]
[1]; [13]
  SCD1 protein in liver (Western blot): decreased
  mRNA levels of Scd1 in liver: clearly decreased
C57BL/6J mice [3]; mouse, in vivo
  liver index compared with the same dose of elemicin: higher
[4]
  GSH adduct in urine: observed in the urine

## O=c1cc(-c2ccccc2)oc2c1ccc1ccccc12 [α-naphthoflavone]
C57BL/6J mice [5]
  elemicin-induced hepatomegaly: significantly alleviate
[6]; inhibitor 1 μM (CYP1A1/2)
  inhibitory effect against 1′-hydroxyelemicin generation: relative higher inhibitory effects

## CCCCCCCC/C=C\CCCCCCCC(=O)O [oleic acid]
C57BL/6J mice [7]
  16:1-LPC, 18:1-LPC and 18:2-LPC levels in plasma: ameliorated the decrease
  ratios of 18:1-LPC to 18:0-LPC and 16:1-LPC to 16:0-LPC in plasma: increased to normal level
C57BL/6J mice [7]; vs control mice
  hepatic TG content: still higher than that of control mice
  liver size: still higher than that of control mice

## C=CCc1cc(OC)c(OC)c(OC)c1 [elemicin, 3,4,5-trimethoxyallylbenzene]
[1]; [14]
  SCD1 protein in liver (Western blot): decreased
  mRNA levels of Scd1 in liver: clearly decreased
Human recombinant CYP2A6; 1′-hydroxyelemicin formation from elemicin, mean ± SD
  Vmax: 0.524 ± 0.110 nmol min^−1 nmol P450^−1
Human recombinant CYP2A6; Vmax/Km × 1000 μL
  in vitro catalytic efficiency: 0.520 μL min^−1 nmol P450^−1
Human recombinant CYP1A1
  Vmax: 1.80 ± 0.045 nmol ● min^−1 nmol ● CYP^−1
Human recombinant CYP1A1; Vmax/Km × 1000 μL
  in vitro catalytic efficiency: 140.062 μL min^−1 nmol P450^−1
C57BL/6J mice [3]; 100 mg/kg for 3 days, mice
  hepatomegaly: did not result in hepatomegaly
C57BL/6J mice [8]; 500 mg/kg oral every 24 h for 3 weeks, H&E
  histopathological analysis of hepatic tissue: cytoplasmic pale staining, hepatocyte swelling and the cytoplasm seemed abnormal around the central vein
C57BL/6J mice [8]; [15]
  TG levels in liver: significantly elevated
  TG levels in plasma: significantly elevated
  liver weights (hepatic index): increased
  serum ALT: no significant changes
  total plasma GSH and GSSG: reduced
C57BL/6J mice [8]; [16]
  ratios of 18:1-LPC to 18:0-LPC and 16:1-LPC to 16:0-LPC in plasma: dramatically reduced
  saturated LPC (18:0-LPC) in plasma: significantly increased
  unsaturated LPCs (18:1-, 18:2-, 16:1-, 20:4-LPC) in plasma: obviously reduced

## CC(=O)N1CCN(c2ccc(OCC3COC(Cn4ccnc4)(c4ccc(Cl)cc4Cl)O3)cc2)CC1 (stereo not shown) [ketoconazole]
[6]; inhibitor 10 μM (CYP3A4)
  inhibitory effect against 1′-hydroxyelemicin generation: relative higher inhibitory effects

B1: human recombinant CYP1A1 (Homo sapiens) (protein)
chain: T2 sequence (P04798 1-512)
[9]
  Km: 12.9 ± 1.26 µM and 12.880 ± 1.265 µM
  kcat/Km: 140 μL min^−1 nmol CYP^−1

B2: human recombinant CYP1A2 (Homo sapiens) (protein)
chain: MALSQSVPFSATELLLASAIFCLVFWVLKGLRPRVPKGLKSPPEPWGWPLLGHVLTLGKNPHLALSRMSQRYGDVLQIRIGSTPVLVLSRLDTIRQALVRQGDDFKGRPDLYTSTLITDGQSLTFSTDSGPVWAARRRLAQNALNTFSIASDPASSSSCYLEEHVSKEAKALISRLQELMAGPGHFDPYNQVVVSVANVIGAMCFGQHFPESSDEMLSLVKNTHEFVETASSGNPLDFFPILRYLPNPALQRFKAFNQRFLWFLQKTVQEHYQDFDKNSVRDITGALFKHSKKGPRASGNLIPQEKIVNLVNDIFGAGFDTVTTAISWSLMYLVTKPEIQRKIQKELDTVIGRERRPRLSDRPQLPYLEAFILETFRHSSFLPFTIPHSTTRDTTLNGFYIPKKCCVFVNQWQVNHDPELWEDPSEFRPERFLTADGTAINKPLSEKMMLFGMGKRRCIGEVLAKWEIFLFLAILLQQLEFSVPPGVKVDLTPIYGLTMKHARCEHVQARLRFSIN
[10]
  Km: 15.850 ± 3.067 µM
  kcat: 0.0067 ± 0.00035 s⁻¹
  kcat/Km: 423 M⁻¹ s⁻¹

B3: human recombinant CYP2A6 (Homo sapiens) (protein)
chain: T1 sequence (P11509 1-494)
[11]
  Km: 1007.000 ± 293.000 µM

B4: human recombinant CYP2C19 (Homo sapiens) (protein)
chain: MDPFVVLVLCLSCLLLLSIWRQSSGRGKLPPGPTPLPVIGNILQIDIKDVSKSLTNLSKIYGPVFTLYFGLERMVVLHGYEVVKEALIDLGEEFSGRGHFPLAERANRGFGIVFSNGKRWKEIRRFSLMTLRNFGMGKRSIEDRVQEEARCLVEELRKTKASPCDPTFILGCAPCNVICSIIFQKRFDYKDQQFLNLMEKLNENIRIVSTPWIQICNNFPTIIDYFPGTHNKLLKNLAFMESDILEKVKEHQESMDINNPRDFIDCFLIKMEKEKQNQQSEFTIENLVITAADLLGAGTETTSTTLRYALLLLLKHPEVTAKVQEEIERVIGRNRSPCMQDRGHMPYTDAVVHEVQRYIDLIPTSLPHAVTCDVKFRNYLIPKGTTILTSLTSVLHDNKEFPNPEMFDPRHFLDEGGNFKKSNYFMPFSAGKRICVGEGLARMELFLFLTFILQNFNLKSLIDPKDLDTTPVVNGFASVPPFYQLCFIPV
[12]
  Km: 43.430 ± 3.613 µM
  kcat: 0.00792 ± 0.0002 s⁻¹
  kcat/Km: 182 M⁻¹ s⁻¹
